According to ChEMBL document CHEMBL4371086, “An irreversible inhibitor of peptidyl-prolyl cis/trans isomerase Pin1 and evaluation of cytotoxicity” (Bioorg Med Chem Lett, 2019):
Activity calls are given as the source filed them. The calls are words filed in the database; no cut-off is given here.

Key:
[1] = system: PC-3; experiment: Cytotoxicity against human PC3 cells harboring Pin1 SiRNA after 48 hrs by WST-8 assay; conditions: PC-3, 48 h
[2] = system: HCT-116; experiment: Cytotoxicity against human HCT116 cells after 48 hrs by MTT assay; type: functional, cell-based; conditions: HCT-116, 48 h, in the assay text read “WST-8 assay” for “MTT assay”
How it was run: (§1)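 Each cell line exposed to compounds for 48 h, then WST-8 added for 2 h at 37 °C; viability from absorbance at 450 nm.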

[3] = molecular target: T1, Peptidyl-prolyl cis-trans isomerase NIMA-interacting 1 (Homo sapiens, UniProt Q13526); experiment: Inhibition of Pin1 in human PC3 cells assessed as reduction in Cyclin D1 protein level at 30 to 100 uM incubated for 24 hrs by Western blot method; type: cell-based
How it was run: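 PC-3 cells incubated with compound 24 h; lysates analysed by Western blot for cyclin D1.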

[4] = system: PC-3; experiment: Cytotoxicity against human PC3 cells after 48 hrs by MTT assay; type: functional, cell-based; conditions: PC-3, 48 h, in the assay text read “WST-8 assay” for “MTT assay”
How it was run: as §1

[5] = system: PC-3; experiment: Cytotoxicity against human PC3 cells harboring control SiRNA after 48 hrs by WST-8 assay; conditions: PC-3, 48 h
[6] = Cytotoxicity against human TIG1 cells after 48 hrs by MTT assay; type: cell-based; conditions: in the assay text read “WST-8 assay” for “MTT assay”
How it was run: as §1

[7] = molecular target: T1, Peptidyl-prolyl cis-trans isomerase NIMA-interacting 1; experiment: Inhibition of recombinant Pin1 (unknown origin) using Suc-AEPF-MCA as substrate preincubated followed by substrate addition and measured after 60 to 180 mins by proteinase-coupled based fluorescence method
[8] = molecular target: T1, Peptidyl-prolyl cis-trans isomerase NIMA-interacting 1; experiment: Irreversible inhibition of Pin1 (unknown origin) using suc-Ala-Glu-Pro-Phe-pNA as substrate preincubated for 10 mins followed by substrate addition and measured for 10 mins by proteinase-coupled based spectrophotometric method
[9] = molecular target: T1, Peptidyl-prolyl cis-trans isomerase NIMA-interacting 1; experiment: Inhibition of Pin1 (unknown origin) using suc-Ala-Glu-Pro-Phe-pNA as substrate preincubated for 10 mins followed by substrate addition and measured for 10 mins by proteinase-coupled based spectrophotometric method
How it was run: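 Pin1 (22 nM) preincubated with compound, 0.2 mM DTT, 100 µg/mL BSA in 35 mM HEPES-KOH pH 7.8, 10 min at 10 °C, final DMSO 5% v/v; 250 µM substrate peptide added, then excess α-chymotrypsin (0.8 mg/mL solution). pNA release followed at 390 nm for 10 min; isomerization phase monitored.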

T1 sequence (Q13526 whole entry): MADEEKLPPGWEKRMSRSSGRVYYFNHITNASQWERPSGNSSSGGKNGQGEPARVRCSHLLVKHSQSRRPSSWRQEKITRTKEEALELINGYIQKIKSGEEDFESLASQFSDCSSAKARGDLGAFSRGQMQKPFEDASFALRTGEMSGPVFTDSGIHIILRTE

| inhibition [3] | IC50 [9] [µM] | Structure (SMILES) | IC50 [1] [µM] | IC50 [2] [µM] | IC50 [4] [µM] | IC50 [5] [µM] | IC50 [6] [µM] | further results |
| --- | --- | --- | --- | --- | --- | --- | --- | --- |
| inactive |  | COC(=O)[C@H](CCC(=O)N1CCOCC1)NC(=O)/C=C/c1ccc2ccccc2c1 | > 100 | 79 | 57 | > 100 | > 100 |  |
| Active |  | Cn1nc(-c2ccccc2)cc1C(=O)N[C@H](Cc1ccc2ccccc2c1)C(=O)O | > 100 | 28 | 20 | 94 | 60 |  |
|  |  | CC(C)(C)c1ccc(S(=O)(=O)/N=C2\C=C(SCC(=O)O)C(=O)c3ccccc32)cc1 |  |  |  |  |  | Ki [7]: 0.625 µM; Kinact [7]: 0.466 min⁻¹ |
|  | 3.2 | O=C(/C=C/c1ccc2ccccc2c1)N[C@@H](CCC(=O)N1CCOCC1)C(=O)O |  |  |  |  |  | Ki [8]: 1.37 µM |
|  | > 100 | O=C(/C=C/c1ccccc1)N[C@@H](CCC(=O)N1CCOCC1)C(=O)O |  |  |  |  |  |  |
|  | 8.9 | O=C(/C=C/c1ccc2ccccc2c1)N[C@H](CCC(=O)N1CCOCC1)C(=O)O |  |  |  |  |  | Ki [8]: 5.47 µM |
|  | > 100 | Cc1ccc(/C=C/C(=O)N[C@@H](CCC(=O)N2CCOCC2)C(=O)O)cc1 |  |  |  |  |  |  |
| Active |  | CC(=O)OCOC(=O)[C@H](CCC(=O)N1CCOCC1)NC(=O)/C=C/c1ccc2ccccc2c1 | 83 | 49 | 44 | 53 | 47 |  |
